The array DNA melting data of Ke et al. (doi:10.1101/2024.01.08.574731)

What was measured:
[1] = folding enthalpy; higher = less favourable; fluorescence melt of hairpins on a sequencing array, two-state fit; settings: sodium 0.088 M
Summary of the method: (§1)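 With Cy3 and quencher oligos annealed, library hairpins on a sequenced MiSeq flow cell were imaged for Cy3 fluorescence in 50 mM Na-HEPES pH 8.0, 25 mM NaCl, in 2.5 °C steps up to 60 °C. Melting temperature and folding enthalpy were derived from bootstrapped two-state fits of signals normalised to pre-quench Cy3 and to control constructs. Four replicates were combined by inverse variance, with fitted temperatures raised by 9.35 °C to match UV melts.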

[2] = melting temperature; fluorescence melt of hairpins on a sequencing array, two-state fit, raised by 9.35 °C to match UV melts; settings: sodium 0.088 M
Summary of the method: as §1

| Sequence | folding enthalpy [1] [kcal/mol] | Tm [2] [°C] |
| --- | --- | --- |
| GCTCGGCGAAAGCCAGGC ((..(((....)))..)) | -12.6 | 58.8 |
| GCTCGGCGAAAGCCTCGC ((..(((....)))..)) | -14.4 | 48.7 |
| GCTCGGCGAAAGCGAAGC (((..((....))..))) | -13.1 | 47.2 |
| GCTCGGCGAAAGCGGCGC ((.(.((....)).).)) | -15.8 | 54 |
| GCTCGGCGAAAGCTGGGC ((.(.((....)).).)) | -26.2 | 60.9 |
| GCTCGGGGAAACTCGAGC (((((.(....).))))) | -44.2 | 58.5 |
| GCTCGTGGAAACGTGAGC ((((..(....)..)))) | -21.3 | 46.2 |
| GCTCTACCGAAAGGTAGC (((..(((....)))))) | -9.29 | 31.3 |
| GCTCTACGAAAGTAAGC (((.(((....)))))) | -18.8 | 38.7 |
| GCTCTACGAAAGTATAGC (((.(((....))).))) | -29.7 | 42.5 |
| GCTCTAGGAAACTAGAAC (.(((((....))))).) | -14.2 | 29.7 |
| GCTCTAGGAAACTAGGGC ((.((((....)))).)) | -32.7 | 47.1 |
| GCTCTCCGAAAGGACAGC (((.(((....))).))) | -25.9 | 41.3 |
| GCTCTCGAAAGAGGGAGC ((((((....)))..))) | -21.8 | 45.5 |
| GCTCTCGAAAGAGTCAGC ((((((....)))..))) | -14.7 | 32.9 |
| GCTCTCGAAAGAGTTAGC ((((((....)))..))) | -21.8 | 35.3 |
| GCTCTCGCGAAAGCGAGC (((..(((....)))))) | -4.57 | 38.3 |
| GCTCTGCGAAAGCAAGGC ((..(((....)))..)) | -17.7 | 46.9 |
| GCTCTGCGAAAGCATAGC (((.(((....))).))) | -41.8 | 49.8 |
| GCTCTGCGAAAGCGAAGC (((..((....))..))) | -13.6 | 40.8 |
| GCTCTGCGAAAGCGGGGC ((.(.((....)).).)) | -27.6 | 63.4 |
| GCTCTGCGAAAGCTCAGC (((..((....))..))) | -14.9 | 35.5 |
| GCTCTGCGAAAGCTGTGC ((.(.((....)).).)) | -21 | 43.6 |

| Sequence | folding enthalpy [1] [kcal/mol] | Tm [2] [°C] |
| --- | --- | --- |
| GCTCTGCGAAAGCTTAGC (((..((....))..))) | -18.5 | 44.2 |
| GCTCTGGGAAACCAGGGC ((.((((....)))).)) | -38 | 54.6 |
| GCTCTTGGAAACAAGAGC (((((((....))))))) | -37.2 | 63.2 |
| GCTCTTGGAAACAAGGGC ((.((((....)))).)) | -38.5 | 50.6 |
| GCTCTTGGAAACGAGAGC (((((.(....).))))) | -30.2 | 51.2 |
| GCTGAAGGAAACTCCAGC ((((.((....)).)))) | -27.8 | 40.7 |
| GCTGAAGGAAACTTCAAC (.(((((....))))).) | -18 | 29.8 |
| GCTGAAGGAAACTTCAGC (((((((....))))))) | -41.1 | 62.4 |
| GCTGACGAAAGTCCGAGC ((((((....)))..))) | -17.6 | 37.6 |
| GCTGACGAAAGTCGAGC ((((((....))).))) | -37.7 | 54.6 |
| GCTGACGAAAGTCGCAGC ((((((....)))..))) | -16.7 | 49.5 |
| GCTGACGAAAGTCTAGC ((((((....))).))) | -22.1 | 51.9 |
| GCTGACGAAAGTCTCAGC ((((((....)))..))) | -20.9 | 40.9 |
| GCTGACGAAAGTCTTAGC ((((((....)))..))) | -22.6 | 39.8 |
| GCTGAGAAATCAGC (((((....))))) | -28.4 | 53.2 |
| GCTGAGCGAAAGCACCGC ((.(.((....)).).)) | -19 | 37.2 |
| GCTGAGCGAAAGCCGAGC (((..((....))..))) | -17.2 | 48.7 |
| GCTGAGCGAAAGCGCTGC ((.(.((....)).).)) | -16.1 | 54.7 |
| GCTGAGCGAAAGCTATGC ((..(((....)))..)) | -17.4 | 48.6 |
| GCTGAGCGAAAGCTCTGC ((.((((....)))).)) | -31.6 | 66.4 |
| GCTGAGCGAAAGCTGCGC ((..(((....)))..)) | -19 | 54.7 |
| GCTGAGCGAAAGCTTAGC (((.(((....))).))) | -50.4 | 57.4 |
| GCTGAGGGAAACCCCAGC ((((.((....)).)))) | -33.3 | 51.4 |

| Sequence | folding enthalpy [1] [kcal/mol] | Tm [2] [°C] |
| --- | --- | --- |
| GCTGAGGGAAACCTCGGC ((.((((....)))).)) | -39.9 | 56.8 |
| GCTGATACGAAAGTAAGC (((..(((....)))))) | -14.4 | 33.9 |
| GCTGATCGAAAGATTAGC (((.(((....))).))) | -47.2 | 51.9 |
| GCTGATGGAAACACCAGC ((((.((....)).)))) | -30.8 | 45.9 |
| GCTGATGGAAACGTTAGC (((.(.(....).).))) | -11.2 | 27.8 |
| GCTGCAGGAAACCGCAAC (.(((.(....).))).) | -14.6 | 27.3 |
| GCTGCCCCGAAAGGGAGC (((..(((....)))))) | -13.3 | 55.2 |
| GCTGCCGAAAGGCCAAGC ((((((....)))..))) | -15.5 | 46.3 |
| GCTGCCGAAAGGCCCAGC ((((((....)))..))) | -12.2 | 35.8 |
| GCTGCCGAAAGGCCTAGC ((((((....)))..))) | -14.2 | 41 |
| GCTGCCGAAAGGCTAGC ((((((....))).))) | -16.7 | 59.6 |
| GCTGCCGAAAGGCTTAGC ((((((....)))..))) | -16.1 | 45.2 |
| GCTGCGCCGAAAGGCAGC (((..(((....)))))) | -11.5 | 61.1 |
| GCTGCGCGAAAGCAGAGC (((..((....))..))) | -16.1 | 47.7 |
| GCTGCGCGAAAGCCCCGC ((.(.((....)).).)) | -9.96 | 31.8 |
| GCTGCGCGAAAGCGGCGC ((..(((....)))..)) | -15.5 | 63.7 |
| GCTGCGCGAAAGCGGGGC ((..(((....)))..)) | -26.9 | 63.1 |
| GCTGCGCGAAAGCGTCGC ((..(((....)))..)) | -15.2 | 51.4 |
| GCTGCGCGAAAGCTAAGC (((..((....))..))) | -23.4 | 44 |
| GCTGCGCGAAAGCTCCGC ((.(.((....)).).)) | -12.3 | 38.5 |
| GCTGCGGGAAACCGCAAC (.(((((....))))).) | -11.4 | 45.9 |
| GCTGCGGGAAACCGTGGC ((..(((....)))..)) | -35.3 | 52.6 |
| GCTGCTCCGAAAGGAAGC (((..(((....)))))) | -14.1 | 47 |

| Sequence | folding enthalpy [1] [kcal/mol] | Tm [2] [°C] |
| --- | --- | --- |
| GCTGCTCGAAAGAGAGC (((.(((....)))))) | -20.5 | 48 |
| GCTGCTGGAAACAGCGGC ((.((((....)))).)) | -45.2 | 65.8 |
| GCTGCTGGAAACAGTAGC (((.(((....))).))) | -43.1 | 54.3 |
| GCTGGACGAAAGTCGAGC (((.(((....))).))) | -44.2 | 56.2 |
| GCTGGAGAAATCCAGC ((((((....)))))) | -35.9 | 62.9 |
| GCTGGAGGAAACTCTAGC (((.(((....))).))) | -40.4 | 48.4 |
| GCTGGAGGAAACTTCGGC ((.(.((....)).).)) | -29.6 | 37.2 |
| GCTGGCGAAAGCCCCAGC ((((((....)))..))) | -14.8 | 43.5 |
| GCTGGCGAAAGCCCGAGC ((((((....)))..))) | -14.3 | 45.4 |
| GCTGGCGAAAGCCGGAGC ((((((....)))..))) | -11.4 | 56.4 |
| GCTGGCGGAAACGTCGGC ((.(.((....)).).)) | -38.7 | 53.1 |
| GCTGGGCGAAAGCAAAGC (((..((....))..))) | -20.9 | 54.1 |
| GCTGGGCGAAAGCCAGC (((.(((....)))))) | -22.4 | 68.5 |
| GCTGGGCGAAAGCCTCGC ((..(((....)))..)) | -14.9 | 44.6 |
| GCTGGGCGAAAGCGCTGC ((.(.((....)).).)) | -31.7 | 60 |
| GCTGGGCGAAAGCGGAGC (((..((....))..))) | -17.2 | 44.1 |
| GCTGGGCGAAAGCTCTGC ((.(.((....)).).)) | -22.3 | 53.1 |
| GCTGGGGGAAACCCCAAC (.(((((....))))).) | -13.2 | 38.5 |
| GCTGGGGGAAACCCCGGC ((.((((....)))).)) | -33.8 | 65.5 |
| GCTGGGGGAAACCCTAGC (((.(((....))).))) | -36.2 | 53.2 |
| GCTGGGGGAAACTCCGGC ((.((.(....).)).)) | -31.1 | 47.1 |
| GCTGGTGGAAACACCAAC (.(((((....))))).) | -14.4 | 41.3 |
